Results from different studies.
Lines come from different studies, so protocols differ. In brackets after ≈: the same amount, converted by molar mass.
Organism: Escherichia coli

Compound	test	system	conditions	measurement	result
COc1c(N2C[C@@H]3CCCN[C@@H]3C2)c(F)cc2c(=O)c(C(=O)O)cn(C3CC3)c12	microbial growth			MIC90	0.06 µg/mL (≈ 0.149 µM)
COC(=O)c1cc(-c2cccc(NC(=O)Nc3ccc(F)c(F)c3)c2)on1	microbial growth, broth dilution	ATCC25922		MIC	> 64 µg/mL
CC(C)C(C)CCCCCCCCCCCc1cc(O)cc(O)c1 (centres unmarked)	microbial growth			IC50	50.2 µM
COC(=O)c1cc(-c2cccc(NC(=S)Nc3ccc(F)cc3F)c2)on1	microbial growth, broth dilution	ATCC25922		MIC	> 64 µg/mL
CC1(C)S[C@@H]2[C@H](NC(=O)[C@H](N)c3ccccc3)C(=O)N2[C@H]1C(=O)O	microbial growth, well diffusion	ATCC35218	60000 µg/mL	inhibition zone	15 mm
C[C@H]1NCc2cc(-c3ccc4c(=O)c(C(=O)O)cn(C5CC5)c4c3OC(F)F)ccc21	microbial growth, broth dilution			MIC90	0.25 µg/mL (≈ 0.586 µM)
O=C(O)c1cn(C2CC2)c2cc(N3CCNCC3)c(F)cc2c1=O	microbial killing			MBC	19 µM
Cc1c(NN=C(C#N)C2=NC(=O)CS2)c(=O)n(-c2ccccc2)n1C	microbial killing, broth dilution			MBC	0.25 µg/mL
O=C(N/N=C/c1ccc([N+](=O)[O-])o1)c1ccc(O)cc1	microbial growth			MIC90	31.2 µg/mL (≈ 114 µM)
O=C(Nc1cccc(-c2cc(C(=O)O)no2)c1)Nc1ccc(Cl)c(Cl)c1	microbial growth, broth dilution	ATCC25922		MIC	> 64 µg/mL
CCCCCCCCCCCCCCCCCCCCc1cc(O)cc(O)c1	microbial growth			IC50	> 200 µM
COC(=O)c1cc(-c2cccc(NC(=S)Nc3ccc(Cl)cc3)c2)on1	microbial growth, broth dilution	ATCC25922		MIC	> 64 µg/mL
CCC(CCCCCCCCCCc1cc(O)cc(O)c1)C(C)C (centres unmarked)	microbial growth			IC50	34.3 µM
Cc1cc(/C=C2\Sc3ccccc3N2CCCN2CCC(C)CC2)c2ccccc2[n+]1C.[I-]	microbial growth, broth dilution	ATCCBAA2469		MIC	1 µg/mL
